According to publication PMC9245008 (ACS chemical biology, 2022):
pIC50: −log10 of the molar value.

Key:
CK1γ2 = CK1γ2 (Homo sapiens, UniProt P78368); assay: MRC Dundee kinase panel screen at 10 μM; format: biochemical
CIA mouse model = CIA mouse model of inflammatory arthritis; format: in vivo, DBA/1 mice
In short: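 Type II collagen emulsified 1:1 with Freund's complete adjuvant; mice anaesthetised with isoflurane and given intradermal tail-base injections (400 μg collagen total) on days 0 and 21, then randomised by body weight on day 21.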

IRAK1 = IRAK1 (Homo sapiens, UniProt P51617); assay: Dose–response of top 10 kinase hits; format: biochemical; conditions: read-out: IC50 IRAK1, n = 2
[1] = system: IL-6 expression in THP-1 cells; assay: Cytokine dose–response curves in THP-1 cells; format: cell-based, human; conditions: read-out: IC50 IL-6 expression; LPS-stimulated THP-1, 24 h
In short: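 THP-1 cells differentiated with PMA (100 nM) for up to 72 h, then rested 24 h in PMA-free RPMI. Pretreated with test compound (3.2 nM–32 μM) or DMSO vehicle, then stimulated with LPS (10 ng/mL). After 24 h, TNF, IL-6 and IL-1β in supernatant measured by Luminex and expressed as percent of vehicle control; n = 3.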

ULK2 = target: T1, ULK2 (Homo sapiens, UniProt Q8IYT8); assay: Dose–response of top 10 kinase hits; format: biochemical; conditions: read-out: IC50 ULK2, n = 2
T1 sequence (Q8IYT8 1-1036): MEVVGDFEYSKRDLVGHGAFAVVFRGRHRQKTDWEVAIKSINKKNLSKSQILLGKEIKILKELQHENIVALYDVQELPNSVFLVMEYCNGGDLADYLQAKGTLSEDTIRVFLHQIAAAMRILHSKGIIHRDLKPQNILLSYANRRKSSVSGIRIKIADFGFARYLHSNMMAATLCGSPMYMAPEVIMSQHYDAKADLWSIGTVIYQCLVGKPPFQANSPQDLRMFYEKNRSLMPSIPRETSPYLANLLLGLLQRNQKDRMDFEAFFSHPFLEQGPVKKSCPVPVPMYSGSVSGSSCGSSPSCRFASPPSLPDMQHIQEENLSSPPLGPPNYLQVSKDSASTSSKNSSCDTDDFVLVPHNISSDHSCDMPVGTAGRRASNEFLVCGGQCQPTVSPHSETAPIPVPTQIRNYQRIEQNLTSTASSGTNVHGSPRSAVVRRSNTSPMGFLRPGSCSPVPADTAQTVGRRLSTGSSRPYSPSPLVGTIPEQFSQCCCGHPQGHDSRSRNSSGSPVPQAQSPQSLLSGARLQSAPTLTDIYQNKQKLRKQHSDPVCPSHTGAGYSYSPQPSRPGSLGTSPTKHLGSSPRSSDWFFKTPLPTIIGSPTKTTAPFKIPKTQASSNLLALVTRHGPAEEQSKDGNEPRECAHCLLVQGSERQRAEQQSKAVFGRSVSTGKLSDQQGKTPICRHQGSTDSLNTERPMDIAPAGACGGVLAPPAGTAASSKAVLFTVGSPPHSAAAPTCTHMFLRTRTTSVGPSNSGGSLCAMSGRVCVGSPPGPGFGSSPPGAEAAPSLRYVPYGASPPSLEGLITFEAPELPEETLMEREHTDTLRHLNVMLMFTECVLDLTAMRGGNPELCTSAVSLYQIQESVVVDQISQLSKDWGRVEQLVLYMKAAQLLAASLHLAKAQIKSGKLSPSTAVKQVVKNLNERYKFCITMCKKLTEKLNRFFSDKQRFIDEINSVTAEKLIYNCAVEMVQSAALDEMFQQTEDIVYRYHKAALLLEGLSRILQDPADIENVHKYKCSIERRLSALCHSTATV

NUAK = target: T2, NUAK (Homo sapiens, UniProt O60285); assay: Dose–response of top 10 kinase hits; format: biochemical; conditions: read-out: IC50 NUAK, n = 2
T2 sequence (O60285 1-661): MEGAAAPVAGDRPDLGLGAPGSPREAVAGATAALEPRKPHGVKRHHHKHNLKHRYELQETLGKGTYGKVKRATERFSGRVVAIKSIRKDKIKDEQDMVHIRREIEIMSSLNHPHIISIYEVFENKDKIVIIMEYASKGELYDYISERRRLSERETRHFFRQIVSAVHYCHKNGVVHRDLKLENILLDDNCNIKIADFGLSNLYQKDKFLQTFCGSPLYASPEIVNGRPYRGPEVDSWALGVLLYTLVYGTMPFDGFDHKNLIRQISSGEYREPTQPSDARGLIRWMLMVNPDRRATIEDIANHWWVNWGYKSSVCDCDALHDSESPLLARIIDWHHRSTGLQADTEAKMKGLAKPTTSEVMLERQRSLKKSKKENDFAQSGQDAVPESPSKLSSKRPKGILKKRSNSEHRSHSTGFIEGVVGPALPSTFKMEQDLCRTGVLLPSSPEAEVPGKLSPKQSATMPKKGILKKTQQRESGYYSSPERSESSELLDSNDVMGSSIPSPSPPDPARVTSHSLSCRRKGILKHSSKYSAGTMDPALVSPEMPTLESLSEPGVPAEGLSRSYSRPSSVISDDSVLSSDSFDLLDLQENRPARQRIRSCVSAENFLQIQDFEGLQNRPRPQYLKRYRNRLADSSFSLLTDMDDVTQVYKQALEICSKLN

IRAK4 = target: T3, IRAK4 (Homo sapiens, UniProt Q9NWZ3); assay: Potency of takinib analogues against IRAK4; format: biochemical
T3 sequence (Q9NWZ3 1-460): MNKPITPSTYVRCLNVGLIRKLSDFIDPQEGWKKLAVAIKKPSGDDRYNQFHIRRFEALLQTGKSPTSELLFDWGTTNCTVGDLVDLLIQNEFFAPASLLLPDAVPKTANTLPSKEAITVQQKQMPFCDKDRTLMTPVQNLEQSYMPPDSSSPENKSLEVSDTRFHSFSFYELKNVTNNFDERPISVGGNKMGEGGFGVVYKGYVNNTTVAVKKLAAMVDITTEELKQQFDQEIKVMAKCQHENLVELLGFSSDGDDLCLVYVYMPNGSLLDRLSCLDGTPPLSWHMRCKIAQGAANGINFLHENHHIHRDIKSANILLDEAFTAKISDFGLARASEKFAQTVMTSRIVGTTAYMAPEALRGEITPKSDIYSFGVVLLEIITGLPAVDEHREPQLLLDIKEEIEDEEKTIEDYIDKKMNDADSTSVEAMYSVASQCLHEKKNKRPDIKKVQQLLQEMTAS

[2] = 50 mg/kg IP, all joints (paws and knees), vs vehicle

Sequence of CK1γ2 (P78368 whole entry): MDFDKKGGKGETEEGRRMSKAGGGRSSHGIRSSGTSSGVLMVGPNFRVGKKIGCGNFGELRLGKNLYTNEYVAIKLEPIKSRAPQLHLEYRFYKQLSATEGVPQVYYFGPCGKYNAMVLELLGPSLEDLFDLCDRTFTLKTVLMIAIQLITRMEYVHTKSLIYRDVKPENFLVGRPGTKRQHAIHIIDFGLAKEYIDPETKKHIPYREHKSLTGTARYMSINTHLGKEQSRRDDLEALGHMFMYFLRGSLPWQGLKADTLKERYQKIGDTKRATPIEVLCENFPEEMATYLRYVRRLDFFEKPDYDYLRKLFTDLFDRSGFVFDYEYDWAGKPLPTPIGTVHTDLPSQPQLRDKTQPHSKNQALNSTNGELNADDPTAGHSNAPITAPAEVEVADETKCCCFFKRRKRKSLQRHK
Sequence of IRAK1 (P51617 whole entry): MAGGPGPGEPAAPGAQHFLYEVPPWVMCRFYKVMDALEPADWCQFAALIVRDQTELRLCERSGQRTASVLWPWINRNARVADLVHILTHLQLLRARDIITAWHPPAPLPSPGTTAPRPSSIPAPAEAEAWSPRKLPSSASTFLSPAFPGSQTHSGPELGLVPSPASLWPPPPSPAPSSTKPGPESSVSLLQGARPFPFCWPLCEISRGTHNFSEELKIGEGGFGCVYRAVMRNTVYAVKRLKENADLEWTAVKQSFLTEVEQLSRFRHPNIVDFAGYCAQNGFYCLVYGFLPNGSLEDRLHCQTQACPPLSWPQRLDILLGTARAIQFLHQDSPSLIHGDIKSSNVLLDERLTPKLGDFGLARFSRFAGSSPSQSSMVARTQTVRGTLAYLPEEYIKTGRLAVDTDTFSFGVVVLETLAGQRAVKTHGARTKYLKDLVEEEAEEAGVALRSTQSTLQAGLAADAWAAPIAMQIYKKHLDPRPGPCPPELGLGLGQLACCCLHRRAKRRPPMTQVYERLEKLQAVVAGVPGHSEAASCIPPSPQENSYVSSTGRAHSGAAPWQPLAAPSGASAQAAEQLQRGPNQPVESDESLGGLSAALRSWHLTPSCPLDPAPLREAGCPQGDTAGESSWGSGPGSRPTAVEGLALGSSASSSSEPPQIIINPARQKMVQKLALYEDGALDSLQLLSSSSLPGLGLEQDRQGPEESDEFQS

With `CCCn1c(NC(=O)c2cccc(C(N)=O)c2)nc2ccc(CN3CCCCC3)cc21` [HS-276] the enzymatic activity (CK1γ2) was less than 15%, the “reduction of arthritic clinical score” value (CIA mouse model; 10 mg/kg QD PO) was 18% and the “reduction of disease clinical score” value (CIA mouse model; 25 mg/kg IP) was 36%. The “reduction of arthritic clinical score” value (CIA mouse model; 30 mg/kg QD PO) was 35%, the disease onset (CIA mouse model; 50 mg/kg IP) was “significantly delayed disease onset” and the “reduction of mean clinical score” value (CIA mouse model; 50 mg/kg IP) was 85%. For the same compound, the “reduction of bone resorption score” value (CIA mouse model; [2]) was 87%, the “reduction of cartilage damage score” value (CIA mouse model; [2]) was 76% and the “reduction of inflammation score” value (CIA mouse model; [2]) was 62%. For the same compound, the “reduction of pannus score” value (CIA mouse model; [2]) was 86%, the “reduction of periosteal bone formation score” value (CIA mouse model; [2]) was 93% and the clinical arthritis scores (CIA mouse model; 50 mg/kg, days 26 through 36, vs disease control) was “significantly reduced”. The “reduction of AUC of clinical arthritis scores” value (CIA mouse model; 50 mg/kg, vs disease control mice) was 85%, the disease onset (CIA mouse model; 10 and 30 mg/kg QD PO and 25 mg/kg IP, vs vehicle) was “did not significantly delay disease onset” and the disease incidence (CIA mouse model; day 36, 50 mg/kg IP, vehicle 92%) was 75%. It also gave a pIC50 (IRAK1) of 6.58, a pIC50 [1] of 6.70 and a pIC50 (ULK2) of 7.20. For the same compound, the pIC50 (NUAK) was 6.57, the “IRAK4 inhibition in dose–response experiments” value (IRAK4; Figure 2d) was “minimal IRAK4 inhibition” and the Ratio (IRAK4; IRAK4 IC50 over TAK1 IC50) was 1000. For the same compound, the pIC50 (IRAK4; read-out: IRAK4 IC50) was 5.60 and the “preference for TAK1 over IRAK4” value (IRAK4; selectivity) was 1000 fold.
